The text below walks through data of ChEMBL document CHEMBL1136979, “Discovery of 4-anilino-N-methylthieno[3,2-d]pyrimidines and 4-anilino-N-methylthieno[2,3-d]pyrimidines as potent apoptosis inducers” (Bioorg Med Chem Lett, 2009).

pEC50, pIC50: −log10 of the molar value.

One may read the pEC50 as the negative decadic logarithm of the EC50, by convention in mol/L. The pIC50 is the IC50 on a negative log10 scale, so that one unit is a factor of ten.

The subject of one data set is NCI-H1299. The experiment in a line: Induction of apoptosis in human H1299 cells assessed as caspase activation after 48 hrs by HTS assay. Format: functional, cell-based. The conditions noted are these: NCI-H1299, 48 h. The method in brief:
(§1)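 Cell-based caspase activation HTS assay that reads cleavage of a fluorescent caspase-3 substrate in human breast cancer T47D or non-small cell lung cancer H1299 cells. Cells were exposed to compound for 48 h. EC50 is the mean ± SEM of three or more experiments.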

The subject of the next data set is T47D. The experiment in a line: Induction of apoptosis in human T47D cells assessed as caspase activation after 48 hrs by HTS assay. Format: functional, cell-based. In outline:
as §1

Data set [1] is described as follows: Inhibition of tubulin polymerization by high-throughput assay.
The test system of the next data set is Mus musculus. Briefly: Toxicity in Crl:Nu/Nu-nuBR mouse assessed as maximum body weight decrease at 75 mg/kg, iv administered as single dose. Format: organism-based. On the set-up: dose 75 mg/kg, route intravenous; scale not given: the % may be the effect or the level left. The conditions noted are these: in vivo.
The subject of data set [2] is MX1. Briefly: Antitumor activity against human MX1 cells xenografted in iv dosed Crl:Nu/Nu-nuBR mouse assessed as tumor growth inhibition administered as single dose. Format: functional, organism-based. In outline: (§2)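 Nude (Crl:Nu/Nu-nuBR) mice bore established MX-1 xenografts of about 100 mm³. Compound was given iv as single doses of 35, 50 or 75 mg/kg on day 1, or at 7 mg/kg daily on days 1–5, against a vehicle group. Tumor growth inhibition was assessed against vehicle, with significance by Student's t-test.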

Data set [3] concerns MX1. Briefly: Antitumor activity against human MX1 cells xenografted in Crl:Nu/Nu-nuBR mouse assessed as tumor growth inhibition at 75 mg/kg, iv administered as single dose. The conditions noted are these: read-out: TGI. Format: functional. The method in brief:
as §2
(In general: A xenograft is tissue or cells of one species grown in another, often human tumour cells in immunodeficient mice.)

Take `COc1ccc(OC)c(N(C)c2ncnc3ccsc23)c1`: the figures for the pEC50 in the data set with NCI-H1299 and with T47D were 5.30 and 5.59, respectively.

On to `COc1ccc(N(C)c2nccc3ccsc23)cc1`, for which the pEC50 with NCI-H1299 and with T47D was under 5.00 throughout.

On to `COc1ccc(N(C)c2ncnc3cc(-c4cccnc4)sc23)cc1`, for which the pEC50 in the data set on NCI-H1299 and in the data set with T47D was under 5.00 throughout.

As for `COc1ccc(N(C)c2ncnc3c(C)csc23)cc1`, the negative-log EC50 (pEC50) with NCI-H1299 and in the data set with T47D was 6.25 in each case.

Take `COc1ccc(N(C)c2nc(C)nc3c(C)csc23)cc1`: the pEC50 in the data set with NCI-H1299 is 6.51; in the data set with T47D, 6.62.

`COc1ccc(N(C)c2ncnc3ccsc23)cc1` gave a pIC50 in data set [1] of over 6.00. For the same molecule, the pEC50 in the data set with NCI-H1299 is 6.62; in the data set with T47D, 7.28.

With `c1ccc(-c2cc3ncnc(NCc4ccc5c(c4)OCO5)c3s2)cc1`, the pEC50 is 6.15 in the data set with NCI-H1299 and 6.00 in the data set with T47D.

`COc1cc2c(c(OC)c1OC)-c1ccc(OC)c(=O)cc1[C@@H](NC(C)=O)CC2` [COLCHICINE]: the pIC50 in data set [1] is 6.30. For the same molecule, the negative-log EC50 (pEC50) was 7.30 with NCI-H1299 and 8.05 in the data set with T47D.

`COc1ccc(N(C)c2nc(C)nc3sc(C)c(C)c23)cc1` showed a pIC50 in data set [1] of over 6.00. In addition, the pEC50 was 7.04 in the data set on NCI-H1299 and 7.68 with T47D.

Consider `COC(=O)c1ccc(N(C)c2ncnc3ccsc23)cc1`, for which the pEC50 was 6.47 in the data set with NCI-H1299 and 6.72 with T47D.

As to `COc1ccc(Nc2ncnc3scc(C)c23)cc1`, the pEC50 with NCI-H1299 and in the data set on T47D was under 5.00 throughout.

For `COc1ccc(Nc2nc(C)nc3scc(C)c23)cc1`, the pEC50 with NCI-H1299 and with T47D was under 5.00 in each case.

With `COc1cc(OC)cc(N(C)c2ncnc3ccsc23)c1`, the pEC50 in the data set on NCI-H1299 and with T47D was under 5.00 each time.

Consider `COc1ccc(Nc2ncnc3ccsc23)cc1`, for which the pEC50 in the data set on NCI-H1299 and with T47D was under 5.00 in each case.

With `COc1ccccc1N(C)c1ncnc2ccsc12`, the pEC50 in the data set with NCI-H1299 and with T47D was under 5.00 each time.

Regarding `COc1ccc(N(C)c2nc(C)nc3sccc23)cc1`, the pIC50 in data set [1] is over 6.00. In addition, the results for the Activity in the data set with Mus musculus and with MX1 [2] were under 10% and “Dose-dependent effect”, respectively. Moreover, the pEC50 with NCI-H1299 is 7.80; in the data set with T47D, 8.10. Moreover, the inhibition in vivo at 75 mg/kg with MX1 [3] was determined as 90%.

Regarding `COc1ccc(N(C)c2ncnc3ccsc23)cc1OC`, the results for the pEC50 in the data set with NCI-H1299 and with T47D were 5.55 and 5.77, respectively.

Consider `COc1ccc(N(C)c2ncnc3cc(I)sc23)cc1`, for which the pEC50 in the data set with NCI-H1299 and in the data set on T47D was under 5.00 throughout.

Regarding `COc1ccc(N(C)c2ncnc3sccc23)cc1`, in data set [1], the pIC50 is over 6.00. The pEC50 is 7.36 in the data set with NCI-H1299 and 7.66 in the data set with T47D.

As for `COc1ccc(N(C)c2nc(-c3ccccc3)nc3ccsc23)cc1`, the pEC50 was 6.20 in the data set with NCI-H1299 and 6.47 in the data set on T47D.

For the molecule `c1nc(NCc2ccc3c(c2)OCO3)c2sccc2n1`, the pEC50 with NCI-H1299 and in the data set with T47D was under 5.00 throughout.

For `COc1cccc(N(C)c2ncnc3ccsc23)c1`, the pEC50 in the data set on NCI-H1299 and in the data set on T47D was under 5.00 in each case.

Consider `COc1ccc(N(C)c2ncnc3scc(C)c23)cc1`, for which, in data set [1], the pIC50 was over 6.00. For the same molecule, the pEC50 in the data set with NCI-H1299 was 7.60; in the data set on T47D, 7.82.

With `c1ccc(-c2cc3ncnc(Nc4ccc5c(c4)OCO5)c3s2)cc1`, the pEC50 with NCI-H1299 and in the data set with T47D was under 5.00 in each case.

For `COc1ccc(N(C)c2ncnc3sc(C)c(C)c23)cc1`, in data set [1], the pIC50 was over 6.00. Besides, the values for the pEC50 in the data set on NCI-H1299 and with T47D were 7.28 and 7.62, respectively.

With `COc1ccc(N(C)c2nc(C)nc3ccccc23)cc1` [VERUBULIN], the pEC50 in the data set on NCI-H1299 is 8.22; in the data set with T47D, 8.70.

In data set [1], `COc1ccc(N(C)c2nc(C)nc3scc(C)c23)cc1` showed a pIC50 of over 6.00. Besides, the figures for the pEC50 in the data set on NCI-H1299 and in the data set with T47D were 7.82 and 8.40, respectively.

With `COc1ccc(N(C)c2nc(C)nc3ccsc23)cc1`, in data set [1], the pIC50 was over 6.00. The figures for the pEC50 in the data set on NCI-H1299 and in the data set with T47D were 7.49 and 7.85, respectively.
